In the library only some 2.9% were active in any assay of this set; here they are far more common.
MEKK2mut PB1 HTS – signal of MEK5 binding to mutant human MEKK2 PB1 domain | percent response, % at 10 µM | 0.35% of 290,000 active | bead flow cytometry, Alexa488-MEK5 binding to MEKK2 mutant; in the data active = percent response above about 24%, passing the limit was not always enough
UBC13 inh – human UBC13 polyubiquitination inhibition; P61088; UBC13 polyubiquitin chain formation, TR-FRET; inhibition, % at 20 µM; 0.47% of 330,000 active; AID 485273; in the data active = inhibition above about 45%, passing the limit was not always enough
Apaf1 inhib – human Apaf-1 inhibition; O14727; reconstituted apoptosome caspase-3 activity, DEVD-Rh110 fluorescence; inhibition, % at 20 µM; 0.71% of 330,000 active; AID 489030; active = inhibition of at least 40% at 20 µM;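 note: plate controls were DMSO wells for no effect and DEVD-CHO caspase inhibitor wells for full effect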
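Material: biochemical Apaf-1 apoptosome reconstitution. Medium: Hepes buffer, pH 7.5. Also added: cytochrome c activation, bis-DEVD rhodamine 110 substrate. Timing: 30 min compound preincubation, 50 min activation, room temperature. Measured by: rhodamine 110 fluorescence at Ex 480/Em 540 nm.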
MEKK3 PB1 HTS – raises or lowers MEK5 binding to the human MEKK3 PB1 domain; Q99759; bead-based flow cytometry, Alexa488-MEK5 binding to MEKK3; actives lie on both sides; 0 = blocked by unlabeled MEK5, 100 = vehicle; binding response (% of control), % at 10 µM; 1.4% of 290,000 active; AID 1529;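 active = binding response more than 3 SD above or below the average of its plate-row segment, actives on both sides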;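 note: Alexa488 bead fluorescence after subtracting the streptavidin-only scavenger bead signal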
MEKK2 WT-MEK5 – raises or lowers MEK5 binding to wildtype human MEKK2 PB1 domain; Q9Y2U5; bead flow cytometry, Alexa488-MEK5 binding to MEKK2 WT; actives lie on both sides; 1.1% of 290,000 active; binding response (% of control), % at 10 µM; in the data active = binding response below about 67% or above about 130%
An asterisk follows results filed as active; · = no result shown; + = active, no number; ! = not confirmed by another sample; [ ] = another dose, or the depositor's remark.

SMILES | MEKK2mut PB1 HTS | UBC13 inh | Apaf1 inhib | MEKK3 PB1 HTS | MEKK2 WT-MEK5
Cc1ccc(S(=O)(=O)N2CCCC2)cc1C(=O)NCc1ccccc1CN1CCCC1 | · | -5 | 11 | · | ·
COc1ccccc1N(C(=O)c1snc(C(N)=O)c1N)C(C(=O)NCc1ccccc1)c1ccc(O)cc1 (stereo not given) | 2 | 7 | 19 | 101 | 96
CC(=O)Nc1cccc(C(=O)N/N=C/c2c[nH]c3ccccc23)c1 | 4 | -6 | 5 | 99 | 102
COc1ccc(C(=O)NCCCCc2ccccc2)cc1 | · | 4 | -1 | · | ·
Cc1ccc(C)c(NC(=S)Nc2cccc3cnccc23)c1 | -19 | -73 | 96* | 81 | 76
O=C(Nc1ccnn1C1CCN(Cc2c[nH]c3ccccc23)CC1)c1ccccc1 | 21 | 6 | 4 | 105 | 135*
Cc1cccn2c(=O)c3cc(C(=O)NC4CCCCC4)c(=N)n(Cc4ccccc4)c3nc12 | -2 | 20 | 57* | 97 | 79
Cc1onc(-c2ccccc2)c1-c1ccc(S(N)(=O)=O)cc1 | -6 | -14 | 2 | 88 | 53*!
COc1ccccc1N1CCN(CCCNC(=O)C2CCCN(c3ncnc4c3nc3n4CCCCC3)C2)CC1 (stereo not given) | 21 | 23 | 12 | 103 | 136*
O=C1CN(C(=O)c2cc([N+](=O)[O-])ccc2Cl)C(c2ccc(F)cc2)c2cc(F)ccc2N1 (stereo not given) | -1 | 18 | 3 | 100 | 93
C=C1c2ccccc2NC(=S)N1Cc1ccc2c(c1)OCO2 | -6 | 1 | 6 | 100 | 93
COC(=O)/C(=N\Nc1ccc(Cl)cc1)Sc1nnc(-c2ccc(OC)cc2)n1C | 0 | -4 | -1 | 108 | 101
CC1(C)Cc2c(sc3ncnc(NNC(=S)NCc4ccccc4)c23)CO1 | 0 | -5 | -9 | 132* | 108
COc1cc(OC)c(C2CC(=O)N3CN(c4ccccc4C)CSC3=C2C#N)cc1OC (stereo not given) | 0 | -30 | 66* | 102 | 90
CCOc1ccccc1CNC(=O)C1CCCN(c2nc3ccccc3o2)C1 (stereo not given) | -14 | · | · | 68*[inhibitor] | 74
O=C(NCCO)Nc1ccc2nc(-c3ccco3)c(-c3ccco3)nc2c1 | -10 | 45 | 71* | 87 | 79
O=C(O)CCCN1C(=O)/C(=C\c2ccc(-c3nc4ccccc4s3)o2)SC1=S | -20 | -102 | -81 | 68 | 41*[inhibitor]
COc1ccc(N(CC(=O)NCCC2=CCCCC2)S(=O)(=O)c2ccc(C)cc2)cc1 | 0 | 10 | 9 | 99 | 99
O=C(COC(=O)c1cccnc1Cl)Nc1nc(-c2ccccc2)cs1 | 12 | 16 | -1 | 98 | 115
CC(=O)c1ccc(S(=O)(=O)N2CCN(C(=O)c3ccc(COc4ccccc4)o3)CC2)cc1 | · | 2 | 4 | · | ·
COc1ccc(C2(C)NC(=O)N(CC(=O)Nc3ccc(C)cc3Br)C2=O)cc1OC (stereo not given) | -5 | -1 | 12 | 100 | 96
CCCC[n+]1ccn(C2=C([O-])c3ccccc3C(=O)/C2=N\S(=O)(=O)c2ccccc2)c1 | 5 | -114 | 59* | 108 | 111
O=C1Nc2ccccc2N2CCCC12 (stereo not given) | -10 | -35 | 78* | 92 | 84
Nc1nonc1C(=O)NCCNCc1cc(Br)ccc1OCc1ccccc1F | -1 | 4 | 18 | 81 | 113
O=C(/C=C/c1cccc(O)c1)c1ccc(N2CCOCC2)cc1 | -15 | 4 | -22 | 85 | -4.0*
SMILES | MEKK2mut PB1 HTS | UBC13 inh | Apaf1 inhib | MEKK3 PB1 HTS | MEKK2 WT-MEK5
CCOC(=O)C1CCN(C(=O)c2c(C)oc3c2C(=O)c2ccccc2C3=O)CC1 | 12 | -40 | 48* | 103 | 94
CCCCN(CC)CCCNC(=S)Nc1ccc2nc(N3CCN(CC)CC3)cc(C)c2c1 | 16 | -1 | 16 | 115 | 138*
Cn1cc(CN2CCC(n3nccc3NC(=O)c3ccccc3Cl)CC2)c2ccccc21 | 19 | 6 | 19 | 103 | 155*
COc1cc(C2Nc3cccc4cccc(c34)N2)cc(OC)c1OC(C)=O | · | -57 | 41* | · | ·
CCN(CC)c1cccc(OCC(=O)N(C)CCC#N)c1 | 73* | -10 | 19 | 89 | ·
Nc1cccc2c1nnn2C1OC(CO)C(O)C(O)C1O (stereo not given) | 0 | 4 | 1 | 82 | 96
CCc1cc2cc(OC)ccc2nc1SCC(=O)NNC(=O)c1ccco1 | -7 | -14 | 1 | 99 | 97
C1=CC2c3ccccc3NC(c3ccncc3)C2C1 (stereo not given) | -8 | -20 | 49* | 87 | 78
CN1CCN(c2ccc(NC(=S)NC(=O)c3cccc4c(Cl)cccc34)cc2)CC1 | 28* | 26 | 26 | 101 | 170*
COc1ccccc1C1CC(c2ccco2)=NN1S(C)(=O)=O (stereo not given) | 17 | 7 | -9 | 97 | 29*
O=C(COC(=O)CC1CCCC1)Nc1ccccc1[N+](=O)[O-] | · | 14 | 4 | · | ·
CC(=O)c1cnc(Nc2cccc(C)c2)s1 | -2 | -4 | 4 | 90 | 95
O=C(C1=NOC(CNc2ncc(C(F)(F)F)cc2Cl)C1)N1CCOCC1 (stereo not given) | -4 | 0 | 4 | 98 | 97
CCCCCCN(C(=O)CCCCCN1C(=O)NC(c2ccc(-c3ccccc3)cc2)C(C(=O)OCc2ccccc2)=C1C)C(C(=O)NCCCC)c1cccc(C(=O)OC)c1 (stereo not given) | 3 | -28 | 79* | 101 | 104
C#CCOCCOCCOCCNc1nc(N2CCN(C(=O)CCCCCCCCCCNC(=O)[C@@H](CCSC)n3cc(CCO)nn3)CC2)nc(N2CCN(C(=O)CCCCCCCCCCNC(=O)[C@H]([C@@H](C)CC)n3cc(CCCCCN)nn3)CC2)n1 | · | 116* | 51* | · | ·
CCn1cc(C(=O)N[C@@H](CCSC)C(=O)NCCCN2CCOCC2)c(=O)c2cc3c(cc21)OCO3 | 3 | 0 | 4 | 100 | 104
COCCN=C1N[C@@H](c2cccc(C(F)(F)F)c2)C(C(=O)OC)=C(C)N1Cc1ccccc1 | 12 | 6 | 26 | 103 | 114
Cn1c(=O)n(C)c2cc(S(=O)(=O)NCc3ccccc3)ccc21 | 5 | 6 | -7 | 103 | 103
CCc1ccc2nc(N3C(=O)c4oc5ccccc5c(=O)c4C3c3ccc(OC)c(OC)c3)sc2c1 (stereo not given) | -1 | -7 | -1 | 104 | 98
CCOc1ccc(/C=C/C(=O)OCC(=O)NCCc2ccc(OCC)c(OCC)c2)cc1OC | · | 3 | 7 | · | ·

Screening data as filed in PubChem.
